{"source": "paper PMC3947005", "about": "(Cancer research, 2013)", "key": {"[1]": {"test_system": "pERK in sMPNST cells", "experiment": "Phospho-ERK Western blot", "format": "cell-based, mouse", "conditions": "10 µM for 30 minutes", "method_in_brief": "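Mouse sMPNST cells treated with test compound at 10 µM for 30 min, then trypsinized and lysed in RIPA buffer. Lysates run on 5–20% SDS-PAGE gels and immunoblotted for phospho-ERK and total ERK, with αTubulin or GAPDH as loading reference.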"}, "[2]": {"test_system": "MPNSTs from the cis-Nf1+/-;p53+/- mouse model", "conditions": "ref [7], [44]; cited from earlier work"}, "[3]": {"test_system": "pAKT in sMPNST cells", "experiment": "Phospho-AKT Western blot", "format": "cell-based, mouse", "conditions": "20 µM for 30 or 60 minutes", "method_in_brief": "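Mouse sMPNST cells exposed to a PI3K-inhibitor test compound at 20 µM for 30 or 60 min. Cells collected, trypsinized and lysed in RIPA buffer. Lysates resolved on 5–20% SDS-PAGE gels and immunoblotted for phospho-AKT and total AKT, with αTubulin or GAPDH as loading reference.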"}, "[4]": {"test_system": "sMPNST cells", "experiment": "CellTiter-Glo ATP luminescence assay, dose response", "format": "cell-based, mouse", "conditions": "rapamycin alone"}, "[5]": {"test_system": "pS6 in sMPNST cells", "experiment": "pS6 Western blot", "format": "cell-based, mouse", "conditions": "0.05 µM (50 nM) for 30 or 60 min", "method_in_brief": "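Mouse sMPNST cells exposed to test compound at 0.05 µM (50 nM) for 30 or 60 min. Cells collected, trypsinized and lysed in RIPA buffer. Lysates resolved on 5–20% SDS-PAGE gels and probed for phospho-S6.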"}}, "data": [{"smiles": "N#CC(=C(/N)Sc1ccccc1N)/C(C#N)=C(/N)Sc1ccccc1N", "note": "[U0126]", "values": [{"measurement": "Phospho-ERK inhibition", "setting": "[1]", "value": "verified by Western blotting"}]}, {"smiles": "c1cc(CN2CCCNCCNCCCNCC2)ccc1CN1CCCNCCNCCCNCC1", "note": "[AMD3100]", "values": [{"measurement": "inhibition of MPNSTs", "setting": "[2]", "value": "inhibit MPNSTs"}]}, {"smiles": "O=c1cc(N2CCOCC2)oc2c(-c3ccccc3)cccc12", "note": "[LY294002]", "values": [{"measurement": "pAKT inhibition", "setting": "[3]", "value": "effective pAKT inhibition"}]}, {"smiles": "CO[C@H]1C[C@@H]2CC[C@@H](C)[C@@](O)(O2)C(=O)C(=O)N2CCCC[C@H]2C(=O)O[C@H]([C@H](C)C[C@@H]2CC[C@@H](O)[C@H](OC)C2)CC(=O)[C@H](C)/C=C(\\C)[C@@H](O)[C@@H](OC)C(=O)[C@H](C)C[C@H](C)/C=C/C=C/C=C/1C", "note": "[rapamycin]", "values": [{"measurement": "sMPNST cellular growth response", "setting": "[4]", "value": "relatively resistant"}, {"measurement": "pS6 levels", "setting": "[5]", "value": "decreased pS6 levels"}, {"measurement": "inhibition of MPNSTs", "setting": "[2]", "value": "inhibit MPNSTs"}]}]}
